HSV replic up – HSV replication enhancement | HSV replication augmentation in cells, fold increase | maximum fold increase | 220,000 compounds, 0.005% hits; in the data active = maximum fold increase above about 1.5; inconclusive = no clear call, values can overlap the other calls; tested in PC3 cells
ABCG2 block – human ABCG2 inhibition, ABCB1 as counter-screen | IgMXP3 cells, JC-1 efflux, flow cytometry | Q9UNQ0 | inhibition, % at 6.6 µM | 190,000 compounds, 0.1% hits;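 active = inhibition above 80%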;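 note: 0% = DMSO and 100% = nicardipine control wells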
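Test system: ABCG2 IgMXP3 and barcoded ABCB1 CCRF-Adr cell mix; Schedule: cells with compound and JC-1, 10 min at 25 °C, rotating, no wash; Technique: flow cytometry of retained JC-1 fluorescence; Measure: % inhibition of efflux relative to nicardipine and DMSO; Controls: nicardipine high and DMSO low controls.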
p97 ATPase inh – human p97 ATPase inhibition. AID 1481. recombinant p97 ATPase, Kinase-Glo ATP luminescence, 3 h. 220,000 compounds, 0.42% hits. P55072. inhibition, % at 8 µM; in the data active = inhibition above about 15%;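 note: 0% = DMSO vehicle and 100% = wells lacking enzyme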
Rad51 HR inh – Rad51 (human) homologous recombination inhibition; hRad51 DNA strand exchange, fluorescence dequenching; inhibition, % at 10 µM; 200,000 compounds, 0.085% hits;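 active = inhibition above 40% at the single screening dose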;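 note: 0% = DMSO control wells and 100% = blanks with heterologous ssDNA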
Target sequence (Q06609 whole entry, looked up): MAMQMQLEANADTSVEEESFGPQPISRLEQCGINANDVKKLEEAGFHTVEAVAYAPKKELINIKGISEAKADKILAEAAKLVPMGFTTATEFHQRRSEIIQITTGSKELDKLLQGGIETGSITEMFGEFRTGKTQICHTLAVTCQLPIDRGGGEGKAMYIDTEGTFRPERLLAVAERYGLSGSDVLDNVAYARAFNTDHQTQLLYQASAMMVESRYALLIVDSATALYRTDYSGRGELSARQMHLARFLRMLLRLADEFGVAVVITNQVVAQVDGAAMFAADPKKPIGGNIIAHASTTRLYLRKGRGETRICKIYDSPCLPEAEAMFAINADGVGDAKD
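material = hRad51 filaments on single-stranded DNA | reagent = Donor/quencher-labelled 47-bp dsDNA substrate | compound = 10 µM final, single point | schedule = strand-exchange reaction 15 min at room temperature | measured by = fluorescein emission 520 nm, excitation 485 nm | read-out basis = % inhibition versus plate control and blank means | benchmarks = plate controls and plate blanks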
ABCB1 block – human ABCB1 inhibition, ABCG2 as counter-screen; P08183; CCRF-Adr cells, JC-1 efflux, flow cytometry; inhibition, % at 6.6 µM; 190,000 compounds, 0.067% hits; AID 1326; in the data active = inhibition above about 40%;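 note: 0% = vehicle and 100% = reference inhibitor; higher value means more JC-1 retained so stronger ABCB1 efflux block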
ABCB6 inh MLPCN – inhibitors of human ABC transporter ABCB6 | K562-ABCB6 porphyrin accumulation, flow cytometry, 1 h; stronger effect = lower value | AID 602162 | 360,000 compounds, 0.19% hits | fluorescence ratio to DMSO, % at 10 µM;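 active = fluorescence ratio to DMSO below 75%, the collection mean minus 3 SD; inconclusive = too few cells collected in the well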;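 note: signal is porphyrin accumulated inside mitochondria; 100% equals median channel fluorescence of DMSO control wells; lower ratio means ABCB6 inhibition with less porphyrin fluorescence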
ABCB1 single pt – confirmation of human ABCB1 transporter inhibitors, ABCG2 counter-screen. 270 compounds, 7% hits. inhibition, % at 6.6 µM. CCRF-Adr cells, JC-1 efflux, flow cytometry. shares compounds with ABCG2 block. AID 1451;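 active = inhibition of pump activity above 50%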;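 note: 0% = DMSO and 100% = nicardipine full pump inhibition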
ABCG2 confirm – inhibits human ABCG2 efflux, confirmed at single point. IgMXP3 cells, JC-1 efflux, flow cytometry. 270 compounds, 6% hits. shares compounds with ABCG2 block. inhibition, % at 6.6 µM;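 active = inhibition above 50%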;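 note: 0% = DMSO wells and 100% = nicardipine pump inhibitor wells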
IgMXP3 autofluor – compound fluoresces at 488/530 nm in IgMXP3 cells; shares compounds with ABCG2 block; compound autofluorescence 488/530 nm, flow; stronger effect = higher value; fluorescence at 6.6 µM; 270 compounds, 30% hits;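 active = fluorescence in ABCG2-expressing cells above the plate's control-well mean plus 3 SD, cut at about 15 in these data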;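 note: median cell fluorescence with compound minus that of DMSO-treated control cells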
CCRF-Adr fluor – counter-screen for ABCB1 inhibitors: compound fluorescence in CCRF-Adr cells; shares compounds with ABCG2 block; compound autofluorescence 488/530 nm, flow cytometry; stronger effect = higher value; fluorescence at 6.6 µM; 270 compounds, 30% hits; AID 1483;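 active = fluorescence beyond the plate control mean plus 3 SD, with a fluorescence-to-maximum score over 2, cut at about 25 in these data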
The depositor's hits bear a star; i = inactive; ? = inconclusive; / = not tested or not shown. Shown are actives, neighbours in structure and some others; about 0.55% of the full set was active somewhere.

SMILES | HSV replic up | ABCG2 block | p97 ATPase inh | Rad51 HR inh | ABCB1 block | ABCB6 inh MLPCN | others
Cc1ccc(-c2nc(-c3ccccn3)sc2CC(=O)O)cc1 | i | / | -0.3 | 46.9* | / | 102.0
Cc1c(C(=O)Nc2ccc(F)cc2)c2ccccn2c1CCc1ccncc1 | ? | 5.4 | -1.7 | -9.6 | 13.2 | 91.0 | ABCB1 single pt=23.8;ABCG2 confirm=26.5;IgMXP3 autofluor=2.66;CCRF-Adr fluor=-0.14
CCN(CC)S(=O)(=O)c1ccc(OC)c(NC(=O)c2cccc(C)c2[N+](=O)[O-])c1 | i | 88.4* | -0.9 | -44.8 | 3.0 | 92.0 | ABCB1 single pt=0.9;ABCG2 confirm=48.5;IgMXP3 autofluor=4.71;CCRF-Adr fluor=2.86
CCOC(=O)c1ccc[n+](C(C)C(=O)c2ccc(-c3ccccc3)cc2)c1 (centres undefined) | i | 4.8 | 3.5 | -3.5 | 1.5 | 92.0
C=CCNC(=S)/C(=C(\[O-])c1ccc(Cl)cc1)[n+]1ccccc1 | i | / | 14.7* | -3.4 | / | 109.0
O=C(O)c1ccc(N/N=C/C(Br)=C/c2ccccc2)cc1 | i | / | 14.7* | 8.2 | / | 108.0
COc1ccc(CCN2C(=O)c3ccccc3NC2c2cc(Cl)c(O)c(OC)c2)cc1 (centres undefined) | / | / | / | / | / | 102.0
CCCN1C(=O)/C(=C/c2ccc(N3CCCC3)c(C)c2)NC1=S | ? | 86.0* | 1.8 | i | 52.3* | 975.0 | ABCB1 single pt=-29.2;ABCG2 confirm=-21.1;IgMXP3 autofluor=107*;CCRF-Adr fluor=137*
CN(C)c1ccc(/C=C2/C(=O)N(c3ccc([N+](=O)[O-])cc3)N=C2N2CCOCC2)cc1 | i | -0.5 | 31.5* | 8.6 | -0.1 | /
CCc1nnc(NC(=O)c2cc(S(=O)(=O)N3CCOCC3)ccc2N2CCCCC2)s1 | i | 76.8 | 1.4 | -0.2 | 68.5* | 108.0 | ABCB1 single pt=3.5;ABCG2 confirm=14.5;IgMXP3 autofluor=-1.04;CCRF-Adr fluor=-0.79
COc1ccccc1OCCOc1ccc(C(=O)c2ccccc2)cc1 | i | 87.2* | -11.8 | / | 5.2 | 105.0 | ABCB1 single pt=-10.8;ABCG2 confirm=31.4;IgMXP3 autofluor=51.8*;CCRF-Adr fluor=81.8*
CCc1cc2c(SCC(=O)NC3CC3)ncnc2s1 | / | / | / | / | / | 99.0
Cc1cnc(NC(=O)CN2C(=O)C3CC=CCC3C2=O)s1 (centres undefined) | i | 3.5 | 4.5 | -3.3 | 0.7 | 95.0
Cc1ccc(C(=O)c2no[n+]([O-])c2C(=O)c2ccc(C)cc2)cc1 | i | 0.4 | 5.1 | / | 0.2 | 67.0*
CSc1nnc(NC(=O)c2nc(S(=O)(=O)Cc3ccccc3)ncc2Cl)s1 | / | / | / | / | / | 104.0
O=C(CCCN1C(=O)/C(=C\c2cccs2)SC1=S)Nc1cccc(C(=O)O)c1 | i | -1.2 | -3.1 | 3.3 | -0.7 | 99.0
CCOc1ccc(N2C(=O)C3ON(c4ccccc4)C(c4cccs4)C3C2=O)cc1 (centres undefined) | i | 29.1 | 2.9 | 24.0 | 95.2* | 99.0 | ABCB1 single pt=0.7;ABCG2 confirm=22.6;IgMXP3 autofluor=-1.24;CCRF-Adr fluor=-0.79
O=C(CCNC(=O)c1ccc(Br)cc1)Nc1ncccc1O | / | / | / | / | / | 98.0
CCCCN1/C(=C/c2ccc3ccccc3[n+]2CC)Sc2ccccc21 | / | 121.3* | 7.3 | -127.1 | 20.2 | i | ABCB1 single pt=72.7*;ABCG2 confirm=8.2;IgMXP3 autofluor=256*;CCRF-Adr fluor=337*
Cn1c(=O)c(NCCc2ccccc2)c2c3c(cccc31)C(=O)c1ccccc1-2 | ? | 150.8* | -4.6 | i | 70.5* | i | ABCB1 single pt=10.2;ABCG2 confirm=33.5;IgMXP3 autofluor=55*;CCRF-Adr fluor=143*
Cn1c(=O)c(NC2CCCCC2)c2c3c(cccc31)C(=O)c1ccccc1-2 | ? | 66.0 | 4.3 | i | 48.3* | 529.0
O=S1(=O)C[C@H](N2CCN(CCO)CC2)[C@@H](COCc2ccccc2)N1 | / | / | / | / | / | 102.0
NC1=NN=C(N2N=C(c3ccc(Br)cc3)CC2(O)C(F)(F)F)n2ncnc2C1 (centres undefined) | i | 2.5 | -2.9 | -5.1 | 0.5 | 100.0
NC(=S)NC(=O)/C=C/c1ccccc1 | i | 18.0 | 5.0 | 41.4* | 0.9 | 88.0
CC1CN(CCCCOc2ccc(Cl)c3ccccc23)CC(C)O1 (centres undefined) | / | / | / | / | / | 94.0
SMILES | HSV replic up | ABCG2 block | p97 ATPase inh | Rad51 HR inh | ABCB1 block | ABCB6 inh MLPCN | others
C=CCN1C(=O)/C(=c2\sc3nc(=O)c(Cc4ccccc4)nn3c2=O)c2ccccc21 | i | / | 7.4 | 15.6 | / | 103.0
CCCn1cnnc1CNC(=O)[C@H]1O[C@@H](n2ccc(=O)[nH]c2=O)[C@H](O)[C@@H]1O | / | / | / | / | / | 103.0
O=C1c2ccccc2S(=O)(=O)N1CC(O)COc1ccc(Br)cc1 (centres undefined) | i | 0.8 | 0.3 | 2.3 | 0.9 | 73.0*
CCOC(=O)C1=CCC2C(=O)N(C)C(=O)C12 (centres undefined) | / | / | / | / | / | 104.0
O=C(CSc1nnc(Cn2c(=O)sc3ccccc32)n1-c1ccccc1)Nc1nccs1 | i | 6.9 | 15.5* | -0.9 | 2.4 | 102.0
O=[N+]([O-])c1cc(/C=N/OCc2c(Cl)cccc2Cl)ccc1N1CCOCC1 | i | 6.0 | -5.0 | 4.3 | 0.3 | 54.0*
COc1cc(C)c2c(c1C=O)Oc1c(c(C)c(O)c3c1C(O)OC3=O)OC2=O (centres undefined) | i | 0.9 | 5.3 | 47.4* | -0.1 | 99.0
O=C(Nc1ccc2c(c1)OCCO2)C(c1ccnc2ccccc12)N1CCN(C/C=C/c2ccccc2)CC1 (centres undefined) | / | / | / | / | / | 100.0
O=C(CSc1nnc2ccccn12)NNC(=O)c1cccc(Cl)c1 | / | / | / | / | / | 97.0
Cn1c(=O)c(NCCO)c2c3c(cccc31)C(=O)c1ccccc1-2 | / | 84.1* | 6.5 | i | 7.1 | 91.0 | ABCB1 single pt=0.4;ABCG2 confirm=19.7;IgMXP3 autofluor=12.6;CCRF-Adr fluor=8.31
CCN1C(=O)/C(=C/c2ccc(N3CCCC3)cc2)NC1=S | ? | 78.7 | 6.1 | i | 22.8 | 167.0 | ABCB1 single pt=18.9;ABCG2 confirm=7.1;IgMXP3 autofluor=20.2*;CCRF-Adr fluor=43.6*
COc1ccc(C2CC=C(C(C)=O)CN2S(=O)(=O)c2ccc(Cl)cc2)cc1 (centres undefined) | / | / | / | / | / | 98.0
O=C(CSc1nnc(NC2CCCCC2)s1)N1CCOCC1 | / | / | / | / | / | 96.0
COc1cc(NS(=O)(=O)c2ccc(N/C=C(\C#N)c3nc4cc(Cl)ccc4o3)cc2)nc(OC)n1 | i | 3.6 | -5.6 | -13.3 | 0.1 | 55.0*
COc1cc(C)c(S(=O)(=O)NCc2ccc3c(c2)OCO3)cc1C | i | 0.6 | -2.1 | 3.9 | 0.3 | 71.0*
CC(C)(C)c1ccc(S(=O)(=O)NC(=O)C2(C)CCN2C(=O)Cc2cc(F)ccc2F)cc1 (centres undefined) | / | / | / | / | / | 107.0
CCCCCCCCN1C(=O)[C@H](CC(=O)NCc2ccc(OC)c(OC)c2)C[C@@]2(C(=O)OC)CCCCC=C12 | / | / | / | / | / | 96.0
O=C(O)c1ccccc1Nc1cccc(C(F)(F)F)c1 | / | 3.1 | 15.1* | -8.0 | 0.1 | 106.0
O=C(Nc1ccc2c(c1)oc1ccc(S(=O)(=O)N3CCCC3)cc12)C1CC1 | i | 109.9* | 1.2 | 8.2 | -1.1 | 93.0
